Measurements from different studies.
Protocols differ between the studies behind these lines.
Target: D(3) dopamine receptor (DRD3, Homo sapiens, UniProt P35462)
Tested at: 10 µM

| Compound | observed | mode | method | inhibition [%] |
| --- | --- | --- | --- | --- |
| Nc1nonc1C(=O)NCCNCc1cccc(OCc2ccccc2F)c1 | enzyme activity | inhibitor |  | 4.3 |
| CN([C@@H]1CCc2c(CC(=O)O)c3ccccc3n2C1)S(=O)(=O)c1ccc(F)cc1 | ligand displacement |  |  | -4.25 |
| O=C(c1ccc(F)cc1)N(Cc1ccccc1)C1CCCCC1 | cell-free assay |  |  | 8 |
| CCN(CC)c1ccc(C2Nc3ccc(C(=O)c4ccccc4)cc3NC3=C2C(=O)CC(C)(C)C3)cc1 (stereo not shown) | ligand displacement |  | radioligand | 12 |
| CCCNc1nc2ccccc2n1Cc1ccc(Cl)cc1 | ligand displacement |  |  | 40.8 |
| CCN(Cc1ccccc1C(F)(F)F)C(=O)C1CCN(S(=O)(=O)c2ccc3[nH]ncc3c2)CC1 | ligand displacement |  | radioligand | 23 |
| COc1ccc(-c2ccc(CNCC(O)c3ccccc3)o2)cc1Cl (stereo not shown) | enzyme activity | inhibitor |  | 12.1 |
| N#CN1CC[C@H](C(=O)Nc2nc3c(s2)CN(C(=O)CN=[N+]=[N-])CC3)C1 | ligand displacement |  |  | -2.14 |
| COc1cccc(N2CCN(C3CC(=O)N(c4cccc(OC)c4)C3=O)CC2)c1 (stereo not shown) | enzyme activity | inhibitor |  | -37.6 |
| N#Cc1cc(Cn2c(N3CCCC3)nc3ccccc32)ccc1F | ligand displacement |  |  | 39.3 |
